Results: ChEMBL document CHEMBL1134615, “Structure-based design and synthesis of potent matrix metalloproteinase inhibitors derived from a 6H-1,3,4-thiadiazine scaffold” (J Med Chem, 2001)

Legend:
[1] = molecular target: Matrix metalloproteinase-9 (Homo sapiens, UniProt P14780); test: In vitro inhibition of human matrix metalloprotease-9
Outline: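 Full-length PMNL pro-gelatinase from human plasma buffy coat, activated with trypsin for 10 min at 37 °C, then trypsin inactivated with TKI. […] Buffer 50 mM HEPES pH 7.0, 10 mM CaCl2, 0.02% PEG 8000, 2% DMSO, 25 °C. Inhibitor 0.005-15 µM, 30 min preincubation, triplicate. Ki from logistic IC50 by the Horovitz-Levitski method.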

[2] = molecular target: 72 kDa type IV collagenase (Homo sapiens, UniProt P08253)
Interstitial collagenase = molecular target: T1, Interstitial collagenase (Homo sapiens, UniProt P03956); test: In vitro inhibitory activity against full-length human matrix metalloprotease-1
T1 sequence (P03956 whole entry): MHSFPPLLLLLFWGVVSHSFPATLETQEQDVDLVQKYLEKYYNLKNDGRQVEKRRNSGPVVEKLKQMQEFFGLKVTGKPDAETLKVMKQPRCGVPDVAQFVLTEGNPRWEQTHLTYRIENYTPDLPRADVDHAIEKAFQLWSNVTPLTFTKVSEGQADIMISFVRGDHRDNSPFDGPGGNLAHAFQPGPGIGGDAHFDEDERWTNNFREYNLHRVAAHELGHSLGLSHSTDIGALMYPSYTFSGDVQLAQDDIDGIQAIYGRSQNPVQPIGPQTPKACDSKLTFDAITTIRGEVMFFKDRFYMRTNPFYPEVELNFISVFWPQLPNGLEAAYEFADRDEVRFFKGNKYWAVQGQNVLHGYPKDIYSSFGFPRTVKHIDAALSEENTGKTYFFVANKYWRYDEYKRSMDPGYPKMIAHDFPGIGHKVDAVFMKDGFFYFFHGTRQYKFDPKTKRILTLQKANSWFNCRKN

Collagenase 3 = Collagenase 3 (Homo sapiens, UniProt P45452); test: In Vitro inhibitory activity against the catalytic domain of the matrix metalloprotease-13
Neutrophil collagenase = Neutrophil collagenase (Homo sapiens, UniProt P22894); test: Inhibitory activity against matrix metalloprotease-8
[3] = molecular target: Macrophage metalloelastase (Homo sapiens, UniProt P39900); test: In Vitro inhibitory activity against the catalytic domain of the matrix metalloprotease-12
Outline: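 Human MMP-12 catalytic domain, expressed in E. coli as inclusion bodies, renatured and affinity-purified. FRET assay in 50 mM HEPES/NaOH pH 7.0, 10 mM CaCl2, 0.02% PEG 8000, 2% DMSO, 25 °C. […] Inhibitor at 0.005-15 µM, 30 min preincubation, ex 330/em 405 nm, triplicate. Four-parameter logistic IC50, then Ki by the Horovitz-Levitski method.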

[4] = molecular target: T2, Matrix metalloproteinase-14 (Homo sapiens, UniProt P50281); test: In vitro inhibitory activity against the ectodomain of the human matrix metalloprotease-14
Outline: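 Ectodomain of human MMP-14 (ΔTM) expressed in Pichia pastoris. […] Buffer 50 mM HEPES pH 7.0, 10 mM CaCl2, 0.02% PEG 8000, 2% DMSO, 25 °C. Inhibitor 0.005-15 µM, 30 min preincubation, ex 330/em 405 nm, triplicate. Ki from logistic-fit IC50 by the Horovitz-Levitski method.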

[5] = molecular target: T2, Matrix metalloproteinase-14; test: Inhibition of matrix metalloprotease-14
[6] = molecular target: T2, Matrix metalloproteinase-14; test: In vitro inhibitory activity against the catalytic domain of human matrix metalloprotease-14
Outline: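 E. coli-expressed human MMP-14 catalytic domain, activated by autocatalysis, at 0.3-5 nM. Assay buffer 50 mM HEPES pH 7.0, 10 mM CaCl2, 0.02% PEG 8000, 2% DMSO, 25 °C. […] Fluorescence ex 330/em 405 nm, triplicate. Ki derived from four-parameter logistic IC50 (Horovitz-Levitski).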

Sequence of Macrophage metalloelastase (P39900 whole entry, the tested form may be a part): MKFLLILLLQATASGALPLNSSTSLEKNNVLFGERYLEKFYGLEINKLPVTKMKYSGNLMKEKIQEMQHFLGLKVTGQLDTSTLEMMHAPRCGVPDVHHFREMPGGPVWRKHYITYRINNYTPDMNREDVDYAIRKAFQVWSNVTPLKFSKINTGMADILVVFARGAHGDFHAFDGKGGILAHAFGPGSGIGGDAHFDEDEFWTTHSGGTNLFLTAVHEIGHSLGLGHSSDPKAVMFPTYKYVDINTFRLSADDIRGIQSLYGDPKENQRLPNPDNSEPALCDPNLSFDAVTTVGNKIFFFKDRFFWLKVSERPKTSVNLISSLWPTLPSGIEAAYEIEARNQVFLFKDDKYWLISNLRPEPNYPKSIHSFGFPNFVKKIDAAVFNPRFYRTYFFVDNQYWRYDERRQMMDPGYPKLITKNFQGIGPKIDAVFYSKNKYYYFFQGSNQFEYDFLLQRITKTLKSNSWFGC
Sequence of Neutrophil collagenase (P22894 whole entry, the tested form may be a part): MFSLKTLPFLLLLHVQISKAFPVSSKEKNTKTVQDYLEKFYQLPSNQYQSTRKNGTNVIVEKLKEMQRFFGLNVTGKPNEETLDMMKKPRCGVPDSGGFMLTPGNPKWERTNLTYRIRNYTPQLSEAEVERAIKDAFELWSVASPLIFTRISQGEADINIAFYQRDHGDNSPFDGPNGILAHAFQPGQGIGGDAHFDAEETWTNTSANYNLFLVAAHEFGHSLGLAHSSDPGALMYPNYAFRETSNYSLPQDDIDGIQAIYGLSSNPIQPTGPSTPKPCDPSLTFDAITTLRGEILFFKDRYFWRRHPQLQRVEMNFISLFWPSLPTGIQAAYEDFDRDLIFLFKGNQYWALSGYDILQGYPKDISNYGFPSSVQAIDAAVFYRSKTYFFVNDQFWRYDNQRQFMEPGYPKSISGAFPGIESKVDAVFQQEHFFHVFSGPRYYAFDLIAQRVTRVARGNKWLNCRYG
Sequence of 72 kDa type IV collagenase (P08253 whole entry): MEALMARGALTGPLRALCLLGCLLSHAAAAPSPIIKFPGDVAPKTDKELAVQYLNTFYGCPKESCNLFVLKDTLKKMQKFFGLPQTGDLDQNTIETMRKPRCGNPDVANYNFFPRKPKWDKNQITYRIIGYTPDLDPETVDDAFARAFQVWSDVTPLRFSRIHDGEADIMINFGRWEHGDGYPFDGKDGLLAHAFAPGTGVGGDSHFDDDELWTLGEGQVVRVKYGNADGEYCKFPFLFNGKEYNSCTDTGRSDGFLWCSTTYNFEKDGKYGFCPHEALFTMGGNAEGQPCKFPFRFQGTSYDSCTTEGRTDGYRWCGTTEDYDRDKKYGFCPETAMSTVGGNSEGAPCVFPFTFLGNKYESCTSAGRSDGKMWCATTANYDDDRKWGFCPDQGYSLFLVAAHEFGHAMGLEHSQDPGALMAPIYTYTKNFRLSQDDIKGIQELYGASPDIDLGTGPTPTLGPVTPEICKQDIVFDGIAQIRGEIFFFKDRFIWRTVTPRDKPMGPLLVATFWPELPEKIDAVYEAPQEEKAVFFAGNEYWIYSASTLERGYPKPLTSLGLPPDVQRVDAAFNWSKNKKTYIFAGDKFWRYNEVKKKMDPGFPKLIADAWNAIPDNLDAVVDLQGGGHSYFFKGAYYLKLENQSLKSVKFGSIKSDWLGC
Sequence of Matrix metalloproteinase-9 (P14780 whole entry): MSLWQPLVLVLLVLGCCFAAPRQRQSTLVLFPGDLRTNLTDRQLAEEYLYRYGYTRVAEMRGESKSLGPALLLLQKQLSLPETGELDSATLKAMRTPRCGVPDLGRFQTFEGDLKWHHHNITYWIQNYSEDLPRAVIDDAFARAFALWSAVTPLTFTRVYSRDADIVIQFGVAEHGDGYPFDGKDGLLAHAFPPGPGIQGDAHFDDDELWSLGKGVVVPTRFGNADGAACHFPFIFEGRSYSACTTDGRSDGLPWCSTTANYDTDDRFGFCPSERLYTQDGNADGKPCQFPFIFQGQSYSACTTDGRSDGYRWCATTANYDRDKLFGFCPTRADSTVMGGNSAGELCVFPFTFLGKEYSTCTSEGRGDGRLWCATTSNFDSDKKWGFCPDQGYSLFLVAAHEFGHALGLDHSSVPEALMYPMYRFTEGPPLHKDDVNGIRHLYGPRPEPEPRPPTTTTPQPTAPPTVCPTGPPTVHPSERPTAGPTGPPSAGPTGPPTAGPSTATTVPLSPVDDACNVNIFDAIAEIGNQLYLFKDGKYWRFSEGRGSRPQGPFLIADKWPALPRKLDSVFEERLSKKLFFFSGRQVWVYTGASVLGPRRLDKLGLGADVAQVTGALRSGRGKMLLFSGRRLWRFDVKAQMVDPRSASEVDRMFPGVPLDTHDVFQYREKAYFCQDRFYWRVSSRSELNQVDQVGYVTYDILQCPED

Row | Compound | Ki [1] [nM] | Ki [2] [nM] | Ki (Interstitial collagenase) [nM] | Ki (Collagenase 3) [nM] | Ki (Neutrophil collagenase) [nM] | Ki [3] [nM] | Ki [4] [nM] | Ki [5] [nM] | Ki [6] [nM]
1 | C[C@H](NS(=O)(=O)c1ccccc1)C(=O)NC1=NN=C(c2ccc(C#N)cc2)CS1 | 80 | 240 | 390 | 250 | 220 | 370 | 400 | 240 | –
2 | C[C@H](NS(=O)(=O)c1ccccc1)C(=O)NC1=NN=C(C23CC4CC(CC(C4)C2)C3)CS1 | > 15000 | > 15000 | – | > 15000 | > 15000 | 410 | – | – | 3070
3 | C[C@H](NS(=O)(=O)c1ccccc1)C(=O)NC1=NN=C(c2ccc([N+](=O)[O-])cc2)CS1 | 130 | 300 | 260 | 260 | 170 | 280 | – | – | 290
4 | CC(C)(NS(=O)(=O)c1ccccc1)C(=O)NC1=NN=C(c2ccc(Cl)cc2)CS1 | 90 | 80 | 300 | 180 | 480 | 200 | 110 | – | 150
5 | Cc1ccc(C2=NN=C(NC(=O)[C@H](C)NS(=O)(=O)c3ccccc3)SC2)cc1 | 160 | 410 | – | 620 | 300 | 110 | – | – | 380
6 | C[C@H](NS(=O)(=O)c1ccccc1)C(=O)NC1=NN=C(c2ccc(Br)cc2)CS1 | 160 | 270 | – | 370 | 110 | 440 | – | 340 | –
7 | Cc1ccc(C2=NN=C(NC(=O)[C@@H](C)NS(=O)(=O)c3ccccc3)SC2)cc1 | 210 | 440 | 460 | 320 | 220 | 90 | 150 | – | 290
8 | C[C@H](NS(=O)(=O)c1ccccc1)C(=O)NC1=NN=C(c2ccc(Cl)cc2)CS1 | 60 | 140 | 650 | 180 | 730 | 520 | 210 | – | 100
9 | C[C@H](NS(=O)(=O)c1ccccc1)C(=O)NC1=NN=C(c2ccc(F)cc2)CS1 | 160 | 450 | 440 | 650 | – | 280 | – | – | 440
10 | C[C@H](NS(=O)(=O)Cc1ccccc1)C(=O)NC1=NN=C(c2ccc(Cl)cc2)CS1 | 40 | 90 | 360 | 120 | 200 | 480 | 180 | – | 190
11 | CC(C)[C@@H](NS(=O)(=O)c1ccccc1)C(=O)NC1=NN=C(c2ccc(Cl)cc2)CS1 | > 15000 | 850 | 550 | > 15000 | 4370 | 350 | 330 | – | 590
12 | CC(C)[C@H](NS(=O)(=O)c1ccccc1)C(=O)NC1=NN=C(c2ccc(Cl)cc2)CS1 | 200 | 880 | – | > 15000 | 780 | 380 | – | – | 740
13 | C[C@@H](NS(=O)(=O)c1ccccc1)C(=O)NC1=NN=C(c2ccc(Cl)cc2)CS1 | 80 | 500 | 210 | 140 | 150 | 320 | 210 | 50 | –
14 | C[C@@H](NS(=O)(=O)c1ccccc1)C(=O)NC1=NN=C(c2ccc(Br)cc2)CS1 | 40 | 150 | 420 | 130 | 210 | 340 | 180 | 200 | –
15 | COc1ccc(C2=NN=C(NC(=O)[C@H](C)NS(=O)(=O)c3ccccc3)SC2)cc1 | 320 | – | 580 | 1330 | 180 | 340 | – | – | 590
16 | C[C@@H](NS(=O)(=O)c1ccccc1)C(=O)NC1=NN=C(c2ccc(F)cc2)CS1 | 50 | 340 | 630 | 300 | – | 350 | 330 | – | 390
17 | C[C@H](NS(=O)(=O)c1cccs1)C(=O)NC1=NN=C(c2ccc(Cl)cc2)CS1 | 800 | 550 | – | 3810 | 60 | 360 | – | – | 250
18 | C[C@H](NS(=O)(=O)c1ccccc1)C(=O)NC1=NN=C(c2ccc(C(F)(F)F)cc2)CS1 | 240 | – | 430 | 570 | 260 | 300 | 390 | – | 580
19 | C[C@H](NS(=O)(=O)c1ccccc1)C(=O)NC1=NN=C(c2ccc(Cl)s2)CS1 | 170 | 1870 | 450 | 470 | 180 | 240 | 200 | – | 320
20 | C[C@@H](NS(=O)(=O)c1ccccc1)C(=O)NC1=NN=C(c2ccc(C#N)cc2)CS1 | 80 | 210 | 400 | 210 | 230 | 360 | 400 | 240 | –
